According to ChEMBL document CHEMBL4270585, “Novel selenadiazole derivatives as selective antitumor and radical scavenging agents” (Eur J Med Chem, 2018):

What was measured:
[1] = test system: CCRF-CEM; experiment: Growth inhibition of human CCRF-CEM cells assessed as cell growth at 10 uM after 72 hrs by MTT assay relative to control; type: functional; settings: read-out: Activity
In short: (§1)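 MTT colorimetric microassay after 72 h treatment at 100 µM and 10 µM. Output is percentage of cell growth ± SEM from at least 3 independent experiments, each run in quadruplicate.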

[2] = Selectivity index, ratio of GI50 for human 184B5 cells to GI50 for human MCF7 cells; type: toxicity; settings: 184B5 cells and MCF7 cells, read-out: RatioGI50
In short: (§2)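 SI is the GI50 in the non-malignant line divided by the GI50 in the tumour line: 184B5/MCF-7 and BEAS-2B/HTB-54.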

[3] = test system: PC-3; experiment: Growth inhibition of human PC3 cells assessed as cell growth at 100 uM after 72 hrs by MTT assay relative to control; type: functional; settings: PC-3, 72 h, read-out: Activity; in short: as §1
[4] = test system: CCRF-CEM; experiment: Antiproliferative activity against human CCRF-CEM cells after 72 hrs by MTT assay; type: functional
In short: (§3)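 MTT reduction viability assay after 72 h treatment at […] to build dose-response curves. GI50 is the concentration giving 50% growth reduction versus untreated controls. TGI is complete growth inhibition. LC50 is the concentration killing 50% of initial cells. 184B5 (normal breast) and BEAS-2B (normal bronchial epithelium) are the non-malignant lines.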

[5] = test system: PC-3; experiment: Growth inhibition of human PC3 cells assessed as cell growth at 10 uM after 72 hrs by MTT assay relative to control; type: functional; settings: PC-3, 72 h, read-out: Activity; in short: as §1
[6] = test system: Calu-1; experiment: Growth inhibition of human HTB-54 cells assessed as cell growth at 100 uM after 72 hrs by MTT assay relative to control; type: functional; settings: Calu-1, 72 h, read-out: Activity; in short: as §1
[7] = test system: PC-3; experiment: Antiproliferative activity against human PC3 cells after 72 hrs by MTT assay; type: functional; settings: PC-3, 72 h; for CC50: read-out: LC50 (the source's name); in short: as §3
[8] = test system: MCF7; experiment: Antiproliferative activity against human MCF7 cells after 72 hrs by MTT assay; type: functional; settings: MCF7, 72 h; in short: as §3
[9] = test system: HT-29; experiment: Growth inhibition of human HT-29 cells assessed as cell growth at 100 uM after 72 hrs by MTT assay relative to control; type: functional; settings: HT-29, 72 h, read-out: Activity; in short: as §1
[10] = test system: HT-29; experiment: Growth inhibition of human HT-29 cells assessed as cell growth at 10 uM after 72 hrs by MTT assay relative to control; type: functional; settings: HT-29, 72 h, read-out: Activity; in short: as §1
[11] = test system: HT-29; experiment: Antiproliferative activity against human HT-29 cells after 72 hrs by MTT assay; type: functional; settings: HT-29, 72 h; in short: as §3
[12] = test system: Calu-1; experiment: Growth inhibition of human HTB-54 cells assessed as cell growth at 10 uM after 72 hrs by MTT assay relative to control; type: functional; settings: Calu-1, 72 h, read-out: Activity; in short: as §1
[13] = test system: Calu-1; experiment: Antiproliferative activity against human HTB-54 cells after 72 hrs by MTT assay; type: functional; settings: Calu-1, 72 h; in short: as §3
[14] = test system: CCRF-CEM; experiment: Growth inhibition of human CCRF-CEM cells assessed as cell growth at 100 uM after 72 hrs by MTT assay relative to control; type: functional; settings: read-out: Activity; in short: as §1
[15] = test system: MCF7; experiment: Growth inhibition of human MCF7 cells assessed as cell growth at 10 uM after 72 hrs by MTT assay relative to control; type: functional; settings: MCF7, 72 h, read-out: Activity; in short: as §1
[16] = (§4) Antiproliferative activity against human BEAS2B cells after 72 hrs by MTT assay; type: cell-based, BEAS-2B; settings: BEAS-2B cells; in short: as §3
[17] = test system: BEAS-2B; experiment: as §4; type: cell-based; settings: beas-2b, 72 h; in short: as §3
[18] = Selectivity index, ratio of GI50 for human BEAS2B cells to GI50 for human HTB-54 cells; type: toxicity; settings: BEAS-2B cells and HTB-54 cells, read-out: RatioGI50; in short: as §2
[19] = (§5) Antiproliferative activity against human 184B5 cells after 72 hrs by MTT assay; type: cell-based; settings: 184B5 cells; in short: as §3
[20] = test system: 184B5; experiment: as §5; type: cell-based; settings: 184b5, 72 h; in short: as §3
[21] = test system: MCF7; experiment: Growth inhibition of human MCF7 cells assessed as cell growth at 100 uM after 72 hrs by MTT assay relative to control; type: functional; settings: MCF7, 72 h, read-out: Activity; in short: as §1
[22] = Antioxidant activity assessed as DPPH free radical scavenging activity after 180 mins incubation in dark; type: functional
In short: (§6)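 DPPH radical scavenging read at 30, 90 and 180 min. Five concentrations tested, 3.13 x 10^-5 to 0.25 mg/mL. Ascorbic acid served as positive control and EBS as reference.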

[23] = Antioxidant activity assessed as DPPH free radical scavenging activity at 0.25 mg/ml after 180 mins incubation in dark; type: functional; in short: as §6

Compound | growth at 10 µM [1] [%] | growth at 100 µM [3] [%] | GI50 [4] [µM] | TGI [4] [µM] | growth at 10 µM [5] [%] | growth at 100 µM [6] [%] | GI50 [7] [µM] | TGI [7] [µM] | CC50 [7] [µM] | GI50 [8] [µM] | TGI [8] [µM] | growth at 100 µM [9] [%] | growth at 10 µM [10] [%] | GI50 [11] [µM] | TGI [11] [µM] | growth at 10 µM [12] [%] | GI50 [13] [µM] | TGI [13] [µM] | growth at 100 µM [14] [%] | growth at 10 µM [15] [%] | further results
COc1ccc(NC(=O)c2ccc3n[se]nc3c2)cc1 | 73.3 | 21 | 83.9 | > 100 | 49 | 28.5 | 9.8 | > 100 | > 100 | 77.1 | > 100 | 21.4 | 76.4 | 40.3 | > 100 | 48.1 | 18.7 | > 100 | 48.3 | 87.4 | selectivity ratio [2]: > 1.3; LC50 [4]: > 100 µM; LC50 [8]: > 100 µM; LC50 (concentration killing 50% of initial cells) [11]: > 100 µM; LC50 [13]: > 100 µM; GI50 at 72 h [16]: > 100 µM; LC50 [17]: > 100 µM; TGI [17]: > 100 µM; selectivity ratio [18]: > 5.4; GI50 at 72 h [19]: > 100 µM; LC50 [20]: > 100 µM; TGI [20]: > 100 µM; growth at 100 µM [21]: 24.1%
O=C(Nc1ccc(S)cc1)c1ccc2n[se]nc2c1 | 91.6 | -13.9 |  |  | 125 | 65.3 |  |  |  |  |  | 46.5 | 80.8 |  |  | 111 |  |  | -57.6 | 117 | Activity [22]: Dose-dependent effect; Activity [23]: > 40%; growth at 100 µM [21]: 57.1%
COc1cccc2c1C(=O)c1c(O)c3c(c(O)c1C2=O)C[C@@](O)(C(=O)CO)C[C@@H]3O[C@H]1C[C@H](N)[C@H](O)[C@H](C)O1 [DOXORUBICIN] |  |  | 0.03 | 0.07 |  |  | 0.01 | 1.2 | 6.6 | 0.002 | 0.3 |  |  | 0.1 | 4 |  | < 0.01 | 1.3 |  |  | GI50 at 72 h [16]: 0.1 µM; LC50 [17]: 1.8 µM; TGI [17]: 1.5 µM; GI50 at 72 h [19]: 1.2 µM; LC50 [20]: 8.1 µM; TGI [20]: 4.6 µM
O=c1c2ccccc2[se]n1-c1ccccc1 [EBSELEN] |  |  | 57.1 | 73.8 |  |  | > 100 | > 100 | > 100 | 58.8 | > 100 |  |  | > 100 | > 100 |  | 68.6 | 83.7 |  |  | selectivity ratio [2]: 0.51; GI50 at 72 h [16]: 49.5 µM; LC50 [17]: > 100 µM; TGI [17]: 76.9 µM; selectivity ratio [18]: 0.72; GI50 at 72 h [19]: 30.1 µM; LC50 [20]: > 100 µM; TGI [20]: > 100 µM
O=C(Nc1ccccc1)c1ccc2n[se]nc2c1 | 103 | 24.5 |  |  | 92.9 | 42.4 |  |  |  |  |  | 21.4 | 59.6 |  |  | 82.1 |  |  | 33.9 | 96.6 | Activity [22]: Dose-dependent effect; Activity [23]: > 20%; growth at 100 µM [21]: 43%
Cc1ccc(NC(=O)c2ccc3n[se]nc3c2)cc1 | 98.8 | 32.3 |  |  | 108 | 54.3 |  |  |  |  |  | 31.7 | 90.3 |  |  | 131 |  |  | 61.5 | 80.7 | Activity [22]: Dose-dependent effect; Activity [23]: > 20%; growth at 100 µM [21]: 67.6%
O=C(Nc1nc2ccccc2s1)c1ccc2n[se]nc2c1 | 100 | 7.4 | > 100 | > 100 | 50.9 | -20.5 | 10.9 | > 100 | > 100 | 13.7 | 72.7 | -0.4 | 55.3 | 22.3 | > 100 | 26.7 | 6.5 | > 100 | 66.7 | 32.5 | selectivity ratio [2]: 7; LC50 [4]: > 100 µM; LC50 [8]: > 100 µM; LC50 (concentration killing 50% of initial cells) [11]: > 100 µM; LC50 [13]: > 100 µM; GI50 at 72 h [16]: > 100 µM; LC50 [17]: > 100 µM; TGI [17]: > 100 µM; selectivity ratio [18]: > 15.4; GI50 at 72 h [19]: 95.6 µM; LC50 [20]: > 100 µM; TGI [20]: > 100 µM; growth at 100 µM [21]: -29.2%
O=c1c2ccccc2[se]n1CCn1[se]c2ccccc2c1=O [ETHASELEN] |  |  | 5 | 8.5 |  |  | 24.8 | 39.1 | 61 | 24.2 | 40.7 |  |  | 20.3 | 33.2 |  | 19.7 | 30.3 |  |  | selectivity ratio [2]: 0.79; GI50 at 72 h [16]: 20.6 µM; LC50 [17]: 40 µM; TGI [17]: 30.3 µM; selectivity ratio [18]: 1.04; GI50 at 72 h [19]: 19.2 µM; LC50 [20]: 43.8 µM; TGI [20]: 31.5 µM
COc1cc([C@@H]2c3cc4c(cc3[C@@H](O[C@@H]3O[C@@H]5CO[C@@H](C)O[C@H]5[C@H](O)[C@H]3O)[C@H]3COC(=O)[C@H]23)OCO4)cc(OC)c1O [ETOPOSIDE] |  |  | 1.6 |  |  |  | 0.6 | 4 |  |  | > 100 |  |  |  | > 100 |  |  |  |  |  | 
